Assay results as given in article PMC3201796 (Cell host & microbe, 2011).
In brackets after ≈: the same amount, converted by molar mass. Counter-ions that a name gives are not always drawn. Like-named read-outs stand apart in the source and are kept apart here.

Tests used:
HIV-1 RT = HIV-1 RT (Human immunodeficiency virus type 1 group M subtype B, UniProt P03366); test: HIV-1 reverse transcriptase assay; format: biochemical; details: competing dATP (3.2 μM); activated calf thymus DNA
How it was run: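 Reaction mix: Tris-HCl pH 7.5, DTT, MgCl2, BSA, activated calf thymus DNA, unlabelled dCTP, dTTP and dGTP, and [3H]dATP (3.2 µM) with diphosphate test compound at various concentrations. Started with recombinant HIV-1 RT and run 30 min at 37 °C. Stopped with ice-cold 5% TCA/pyrophosphate; acid-insoluble DNA caught on glass-fibre filters and counted by liquid scintillation.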

HSV-1 DNA polymerase = HSV-1 DNA polymerase (Human herpesvirus 1, UniProt P04293); test: HSV-1 DNA polymerase assay; format: biochemical
How it was run: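 Recombinant HSV-1 DNA polymerase; 40 µl reactions with a Tris.HCl pH 7.5/DTT/MgCl₂ premix, BSA and activated calf thymus DNA. One radiolabelled dNTP was the competing substrate: [³H]dATP (3.2 µM), [³H]dGTP (2.8 µM), [³H]dTTP (1 µM) or [³H]dCTP (2.5 µM); unlabelled others present. Tenofovir-diphosphate added from 200, 20, 2, 0.2 µM solutions. 60 min at 37°C; stopped with ice-cold TCA/pyrophosphate; acid-insoluble DNA collected on glass-fibre filters.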

Cytostatic activity [1] = format: cell-based; details: human, HEL cells, non-infected
Cytostatic activity [2] = format: cell-based; details: human, PHKs, non-infected
HEL cells = test: Cytotoxicity by cell morphology; format: cell-based, human; details: HEL, non-infected, cell morphology
How it was run: (§1)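 Run in non-infected cultures in parallel with the antiviral assay. Cells exposed to test compound and examined microscopically at day 3. MCC is the lowest concentration giving a detectable change in cell morphology.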

PHKs = test: Cytotoxicity by cell morphology; format: cell-based, human; details: non-infected
How it was run: as §1

HIV-1 = details: lymphoid and cervico-vaginal tissues; ref Lisco et al., 2008; cited from earlier work
HSV-2 [3] = format: cell-based; details: M/M
HSV-2 [4] = format: cell-based; details: day 6, M/M
HSV-2 [5] = test: HSV-2 cytopathicity in primary monocyte/macrophage cultures; format: cell-based; details: for Cytopathicity (CPE) (%): day 6, M/M
HSV-1 = test: HSV-1-infected athymic nude mice; format: in vivo; details: 1% gel, topical
How it was run: (§2)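 Female NMRI athymic nude or hairless mice (~20 g, ~4 weeks; groups of five) scarified over ~1 cm² lumbosacral area with HSV-1 KOS (5×10^3 PFU) or HSV-2 G (5×10^2). Test compound 1% in 100% DMSO or CAPRISA 004-type gel, topical twice daily for 5 days from 1-2 h post-infection; same vehicle without drug as placebo. Lesions and mortality recorded over one month; Kaplan-Meier survival, log-rank test.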

HSV-2 [6] = test: HSV-2-infected athymic nude mice; format: in vivo; details: 1% gel, topical
How it was run: as §2

HSV-2G, HSV-2MS = test: Human tonsillar tissue ex vivo infected with HSV-2; format: cell-based; details: data not shown
HSV-2 [7] = details: daily oral, co-formulation with FTC; ref Lama et al., 18th CROI 2011, # 1002; cited from earlier work

HSV-1 DNA polymerase, sequence (P04293 whole entry): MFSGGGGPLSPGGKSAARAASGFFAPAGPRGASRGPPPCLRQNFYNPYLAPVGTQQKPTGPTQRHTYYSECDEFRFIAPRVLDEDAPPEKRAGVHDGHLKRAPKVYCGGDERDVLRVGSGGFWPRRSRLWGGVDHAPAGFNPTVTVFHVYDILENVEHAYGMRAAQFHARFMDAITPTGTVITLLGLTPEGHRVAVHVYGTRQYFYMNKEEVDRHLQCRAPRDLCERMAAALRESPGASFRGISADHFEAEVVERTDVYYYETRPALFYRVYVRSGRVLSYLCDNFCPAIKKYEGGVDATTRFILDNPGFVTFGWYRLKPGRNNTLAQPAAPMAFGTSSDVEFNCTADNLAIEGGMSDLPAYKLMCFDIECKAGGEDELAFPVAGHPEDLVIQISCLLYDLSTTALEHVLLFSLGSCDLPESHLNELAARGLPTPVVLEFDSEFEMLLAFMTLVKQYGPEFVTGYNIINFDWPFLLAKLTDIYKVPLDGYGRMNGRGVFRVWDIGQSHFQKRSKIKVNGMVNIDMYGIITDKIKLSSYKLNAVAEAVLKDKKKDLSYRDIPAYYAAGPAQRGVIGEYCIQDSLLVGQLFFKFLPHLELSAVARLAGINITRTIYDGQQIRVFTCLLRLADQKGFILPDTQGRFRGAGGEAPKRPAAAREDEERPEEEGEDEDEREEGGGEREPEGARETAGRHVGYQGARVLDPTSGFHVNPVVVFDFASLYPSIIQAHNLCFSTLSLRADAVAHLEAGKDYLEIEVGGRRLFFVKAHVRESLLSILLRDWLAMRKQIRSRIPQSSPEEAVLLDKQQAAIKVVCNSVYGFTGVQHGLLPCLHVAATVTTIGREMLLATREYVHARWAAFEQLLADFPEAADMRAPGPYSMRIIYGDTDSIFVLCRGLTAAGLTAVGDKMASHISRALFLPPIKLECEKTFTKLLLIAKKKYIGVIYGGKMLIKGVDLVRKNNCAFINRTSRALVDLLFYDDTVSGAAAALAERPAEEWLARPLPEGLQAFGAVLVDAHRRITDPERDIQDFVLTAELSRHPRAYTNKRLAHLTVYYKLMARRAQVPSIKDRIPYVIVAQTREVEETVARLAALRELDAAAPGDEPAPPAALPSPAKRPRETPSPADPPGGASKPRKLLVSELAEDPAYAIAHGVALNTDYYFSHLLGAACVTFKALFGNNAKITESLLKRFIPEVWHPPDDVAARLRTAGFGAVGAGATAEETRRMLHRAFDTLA

SMILES: CC(Cn1cnc2c(N)ncnc21)OCP(=O)(O)OP(=O)(O)OP(=O)(O)O (stereo in doubt) [Tenofovir-diphosphate, Tenofovir diphosphate]
- IC50 HIV-1 RT (HIV-1 RT): 1.3 µg/mL
- IC50 herpesvirus DNA polymerase (HSV-1 DNA polymerase; competing dATP (3.2 μM)): 0.38 ± 0.03 µg/mL
- IC50 herpesvirus DNA polymerase (HSV-1 DNA polymerase; competing dCTP (2.5 μM)): 25 ± 1.8 µg/mL
- IC50 herpesvirus DNA polymerase (HSV-1 DNA polymerase; competing dGTP (2.8 μM)): 7.1 ± 5 µg/mL
- IC50 herpesvirus DNA polymerase (HSV-1 DNA polymerase; competing dTTP (1 μM)): 8.5 ± 3.8 µg/mL

SMILES: Nc1nc2c(ncn2COCCO)c(=O)[nH]1 [Acyclovir, 9-(2-hydroxyethoxy-methyl)guanine]
- CC50 at 3 days (Cytostatic activity [1]): 166 ± 17 µg/mL (≈ 737 µM)
- CC50 at 3 days (Cytostatic activity [2]): 132 µg/mL (≈ 586 µM)
- Cell toxicity MCC (minimum cytotoxic concentration) (HEL cells): >100 µg/mL
- Cell toxicity MCC (minimum cytotoxic concentration) (PHKs): >50 µg/mL
- inhibition of HIV-1 in herpesvirus-coinfected tissues (HIV-1): efficiently inhibits HIV-1

SMILES: Nc1ncnc2c1ncn2CCOCP(=O)(O)O [Adefovir, 9-[2-(phosphonylmethoxyethyl)adenine]]
- CC50 at 3 days (Cytostatic activity [1]): 100 ± 57 µg/mL (≈ 366 µM)
- CC50 at 3 days (Cytostatic activity [2]): 17 ± 6 µg/mL (≈ 62.2 µM)
- Cell toxicity MCC (minimum cytotoxic concentration) (HEL cells): >100 µg/mL
- Cell toxicity MCC (minimum cytotoxic concentration) (PHKs): >50 µg/mL
- Virus production (TCID50/ml) (HSV-2 [3]; 0.04 μg/ml, day 6): 1×10^5 TCID50/ml
- Virus production (TCID50/ml) (HSV-2 [3]; 0.2 μg/ml, day 6): 6×10^4 TCID50/ml
- Virus production (TCID50/ml) (HSV-2 [3]; 1 μg/ml, day 6): 8×10^2 TCID50/ml
- Virus production (TCID50/ml) (HSV-2 [3]; 5 μg/ml, day 6): No virus
- Virus production (TCID50/ml) (HSV-2 [3]; 20 μg/ml, day 6): No virus
- Virus production (TCID50/ml) (HSV-2 [3]; 100 μg/ml, day 6): No virus
- Virus production (TCID50/ml) (HSV-2 [3]; 500 μg/ml, day 6 post infection): No virus
- Virus production (PFU/ml) (HSV-2 [4]; 0.2 μg/ml): 9.9×10^3 PFU/ml
- Virus production (PFU/ml) (HSV-2 [4]; 1 μg/ml): 2.5×10^2 PFU/ml
- Virus production (PFU/ml) (HSV-2 [4]; 5 μg/ml): No virus
- Virus production (PFU/ml) (HSV-2 [4]; 20 μg/ml): No virus
- Virus production (PFU/ml) (HSV-2 [4]; 100 μg/ml): No virus
- Virus production (PFU/ml) (HSV-2 [4]; 500 μg/ml): No virus
- Cytopathicity (CPE) (%) (HSV-2 [5]; 0.2 μg/ml): 5%
- Cytopathicity (CPE) (%) (HSV-2 [5]; 1 μg/ml): None
- CPE suppression in M/M (HSV-2 [5]; 5 μg/ml): full CPE suppression
- Cytopathicity (CPE) (%) (HSV-2 [5]; 5 μg/ml): None
- Cytopathicity (CPE) (%) (HSV-2 [5]; 20 μg/ml): None
- Cytopathicity (CPE) (%) (HSV-2 [5]; 100 μg/ml): None
- Cytopathicity (CPE) (%) (HSV-2 [5]; 500 μg/ml): None
- performance in 1% gel-treated mice, HSV-1 vs HSV-2 (HSV-1): performed markedly better against HSV-1 than HSV-2
- performance in 1% gel-treated mice compared with tenofovir (HSV-2 [6]): virtually not superior to tenofovir against HSV-2

SMILES: Nc1ccn(C[C@@H](CO)OCP(=O)(O)O)c(=O)n1 [Cidofovir, (S)-1-(3-hydroxy-2-phosphonylmethoxypropyl)cytosine]
- CC50 at 3 days (Cytostatic activity [1]): 82 ± 57 µg/mL (≈ 294 µM)
- CC50 at 3 days (Cytostatic activity [2]): 34 ± 20 µg/mL (≈ 122 µM)
- Cell toxicity MCC (minimum cytotoxic concentration) (HEL cells): >100 µg/mL
- Cell toxicity MCC (minimum cytotoxic concentration) (PHKs): >50 µg/mL

SMILES: Nc1ccn([C@@H]2CS[C@H](CO)O2)c(=O)n1 [lamivudine]
- effect on HSV-2G replication (HSV-2G, HSV-2MS): no effect

SMILES: CC(C)OC(=O)OCOP(=O)(CO[C@H](C)Cn1cnc2c(N)ncnc21)OCOC(=O)OC(C)C [tenofovir DF, tenofovir disoproxil fumarate]
- effect on HSV-2 acquisition (HSV-2 [7]): did not reduce HSV-2 acquisition
